Measured values reported in ChEMBL document CHEMBL1142728, “Design and optimization of tricyclic phtalimide analogues as novel inhibitors of HIV-1 integrase” (J Med Chem, 2005).

Assays:
[1] = tested on: Human immunodeficiency virus 1; assay: Log of cytotoxic concentration against human immunodeficiency virus type 1 using cell-based replication assay in MT-4 cells; format: functional, MT4
Outline: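 Mock-infected MT4 cells (150 000 cells/mL) get the same compound concentration range and are incubated 3 days at 37 °C, 5% CO2, in parallel with the HIV-infected cultures. Toxicity is scored as reduced GFP reporter expression. CC50/pCC50 come from dose-response curves of percent inhibition.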

[2] = target: T1, Human immunodeficiency virus type 1 integrase (Human immunodeficiency virus 1, UniProt Q7ZJM1); assay: Log of inhibitory concentration against human immunodeficiency virus type 1 integrase
Outline: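 Strand transfer ELISA using recombinant His-tagged HIV-1 integrase expressed in E. coli BL21(DE3). 20 nM biotinylated processed viral DNA substrate is preincubated with 300 nM integrase for 5 min at 37 °C. Serial compound dilutions and 50 nM target DNA are then added in 20 mM Hepes pH 7.5, 25 mM NaCl, 5 mM MnCl2, 2 mM DTT, 50 µg/mL BSA and incubated 2 h at 37 °C. Products are captured on streptavidin plates, detected with anti-FITC peroxidase antibody and read by chemiluminescence.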

[3] = tested on: Human immunodeficiency virus 1; assay: Log of effective concentration against human immunodeficiency virus type 1 using cell-based replication assay in MT-4 cells; format: functional, organism-based; details: Human immunodeficiency virus 1, MT4
Outline: (§1)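 MT4 cells (150 000 cells/mL) infected with HIV-1/LAI wild type at 200 CCID50, with serial compound concentrations in 384-well format. Replication is read as GFP expression driven by HIV-tat acting on an LTR-GFP reporter. Incubation 3 days at 37 °C, 5% CO2. EC50/pEC50 are taken from dose-response curves of percent inhibition.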

[4] = target: T1, Human immunodeficiency virus type 1 integrase; assay: Inhibitory concentration against human immunodeficiency virus type 1 integrase
[5] = tested on: Human immunodeficiency virus 1; assay: Effective concentration against human immunodeficiency virus type 1 using cell-based replication assay in MT-4 cells; format: functional, organism-based; details: Human immunodeficiency virus 1, MT4; outline: as §1

T1 sequence (Q7ZJM1 whole entry): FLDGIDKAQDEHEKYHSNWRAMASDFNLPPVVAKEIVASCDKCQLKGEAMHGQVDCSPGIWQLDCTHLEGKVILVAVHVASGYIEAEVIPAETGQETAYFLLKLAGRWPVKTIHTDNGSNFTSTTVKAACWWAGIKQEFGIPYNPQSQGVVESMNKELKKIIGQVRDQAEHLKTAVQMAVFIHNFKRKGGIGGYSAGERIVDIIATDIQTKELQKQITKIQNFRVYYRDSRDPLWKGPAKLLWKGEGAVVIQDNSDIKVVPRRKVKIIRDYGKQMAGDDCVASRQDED

SMILES	pCC50 [1]	IC50 [2] [nM]	EC50 [3] [nM]	IC50 [4] [nM]	EC95 [5] [nM]
COc1ccc(CN2C(=O)c3c(c(O)c4nccnc4c3O)C2=O)cc1	4.64	562	3630		
O=C1c2c(c(O)c3nccnc3c2O)C(=O)N1Cc1cccc(-c2ccccc2F)c1	4.82	501	13200		
O=C1c2c(c(O)c3nccnc3c2O)C(=O)N1Cc1ccc(-c2ccccc2F)cc1	4.83	1000	14800		
O=C1c2c(c(O)c3nccnc3c2O)C(=O)N1CCc1ccc2c(c1)OCO2		1410	11000		
O=C(c1ccccc1)N1CCC(N2C(=O)c3c(c(O)c4nccnc4c3O)C2=O)CC1	<4.49	2400	> 32400		
COc1ccc(CN2C(=O)c3c(c(O)c4nccnc4c3O)C2=O)c(OC)c1	4.77	427	13500		
COc1ccccc1CN1C(=O)c2c(c(O)c3nccnc3c2O)C1=O	4.81	813	3800		
O=C1c2c(c(O)c3nccnc3c2O)C(=O)N1Cc1ccccc1Br	4.75	631	15100		
COc1ccc(OC)c(CN2C(=O)c3c(c(O)c4nccnc4c3O)C2=O)c1	4.73	776	4790		
CN1C(=O)c2c(c(O)c3nccnc3c2O)C1=O	<4.49	49000	> 32400		
COc1cccc(CN2C(=O)c3c(c(O)c4nccnc4c3O)C2=O)c1OC	4.72	427	4900		
COc1cccc(OC)c1CN1C(=O)c2c(c(O)c3nccnc3c2O)C1=O	5.09	2000	5370		
O=C1c2c(c(O)c3nccnc3c2O)C(=O)N1C1CCCC1	4.55	10500	> 32400		
O=C1c2c(c(O)c3nccnc3c2O)C(=O)N1Cc1cccc(C(F)(F)F)c1	4.77	427	9770		
Cc1ccc2c(O)c3c(c(O)c2n1)C(=O)N(Cc1cccc(Br)c1)C3=O	4.78	257	7590		
O=C1c2c(c(O)c3nccnc3c2O)C(=O)N1c1ccc2c(c1)OCO2	<4.49	10000	> 32400		
O=C1c2c(c(O)c3nccnc3c2O)C(=O)N1Cc1cccc(F)c1	4.77	562	5370		
Cc1ccc(CN2C(=O)c3c(c(O)c4nccnc4c3O)C2=O)cc1	4.86	1580	1780		
O=C1c2c(c(O)c3nccnc3c2O)C(=O)N1Cc1ccc(OC(F)(F)F)cc1	5.6	2040	1350		
O=C1c2c(c(O)c3nccnc3c2O)C(=O)N1Cc1ccc2c(c1)OCO2	<4.49	562	3160		
CC(C)Oc1ccc(Cc2ccccc2)cc1/C(O)=C/C(=O)C(=O)O				50	

SMILES	pCC50 [1]	IC50 [2] [nM]	EC50 [3] [nM]	IC50 [4] [nM]	EC95 [5] [nM]
O=S1(=O)CCCCN1c1nc(/C(O)=N/Cc2ccc(F)cc2)c(O)c2ncccc12				10	100
O=C1c2c(c(O)c3nnccc3c2O)C(=O)N1Cc1cccc(Br)c1	<4.49	3630	21400		
O=C1c2c(c(O)c3nccnc3c2O)C(=O)N1Cc1ccc(F)cc1	4.69	417	1550		
O=C1c2c(c(O)c3nccnc3c2O)C(=O)N1Cc1cc(Cl)cc(Cl)c1	4.72	186	724		
O=C1c2c(c(O)c3nccnc3c2O)C(=O)N1Cc1cc(F)cc(F)c1	<4.49	372	16600		
C[C@@H](c1ccccc1)N1C(=O)c2c(c(O)c3nccnc3c2O)C1=O	4.81	2040	15100		
O=C1c2c(c(O)c3ncccc3c2O)C(=O)N1Cc1cccc(Br)c1	5.21	380	3090		
O=C1c2c(c(O)c3nccnc3c2O)C(=O)N1Cc1cccc(Cl)c1	4.73	219	977		
O=C1c2c(c(O)c3nccnc3c2O)C(=O)N1CC1CCCCC1	5.19	2190	3470		
O=C1c2c(c(O)c3nccnc3c2O)C(=O)N1Cc1ccc(-c2ccccc2)cc1	5.47	1450	2570		
O=C1c2c(c(O)c3nccnc3c2O)C(=O)N1Cc1ccc(F)c(Cl)c1	4.7	178	3090		
C[C@H](c1ccccc1)N1C(=O)c2c(c(O)c3nccnc3c2O)C1=O	4.76	1050	10200		
O=C1c2c(c(O)c3nccnc3c2O)C(=O)N1Cc1ccncc1	<4.49	6760	> 32400		
O=C1c2c(c(O)c3nccnc3c2O)C(=O)N1C1CCNCC1	<4.49	> 100000	> 32400		
O=C1c2c(c(O)c3nccnc3c2O)C(=O)N1Cc1ccc(Cl)cc1	5.58	417	269		
O=C1c2c(c(O)c3ccccc3c2O)C(=O)N1Cc1ccc(F)cc1	4.59	> 100000	20000		
O=C1c2c(c(O)c3nccnc3c2O)C(=O)N1Cc1cc(Br)ccc1F	5.38	355	447		
O=C1c2c(c(O)c3nccnc3c2O)C(=O)N1Cc1ccc(Br)cc1F	5.11	437	2400		
O=C1c2c(c(O)c3nccnc3c2O)C(=O)N1Cc1ccc(Cl)c(Cl)c1	5.05	112	912		
O=C1c2c(c(O)c3nccnc3c2O)C(=O)N1Cc1cccc(Br)c1	4.49	209	7410		
O=C1c2c(c(O)c3nccnc3c2O)C(=O)N1CCc1ccccc1	5.23	2040	4900		
